Records with an inconclusive call do not appear. Calls of active or inactive are those of the source.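 The calls were made as follows: active = mean inhibition at 30 µM above 50% in every run; inconclusive = inhibition above 50% in some runs but not in others; inactive = inhibition at most 50% in every run.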
System: human washed platelets, A23187-induced P-selectin, flow cytometry
Assay: inhibitors of A23187-stimulated platelet P-selectin exposure, selectivity assay, cell-based, fluorescence, flow cytometry, platelets (AID 2522)
Conditions: at 30 µM, stronger effect = higher value
In short: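 Material: platelets / Reagent: Ca2+ ionophore A23187 at 10 µM, 15 min stimulation / Doses: single compound dose of 30 µM / Timing: 20 min compound pre-incubation, 15 min A23187, 20 min staining / Measured by: flow cytometry with PE-labeled anti-P-selectin antibody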

For `C/C(=N/NC(=O)C1CCCC1)c1ccc(NC(=O)C(F)(F)F)cc1`, the inhibition was 6% (inactive) and the inhibition (measured here: inhibition, second run) was 1%.
